Screening data deposited in PubChem by several laboratories.
LEDGF integ inh = blocks HIV-1 LEDGF/p75-dependent DNA integration | TR-FRET IN-LEDGF/p75 DNA integration, Eu/Cy5 | inhibition, % at 3.7 µM | 0.64% of 370,000 active | AID 743269;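 active means inhibition above the screen-wide mean plus 3 SD, cut at about 13% in these data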;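 further: signal is the Cy5 over europium emission ratio at 671 and 618 nm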
NSD2 HMT inh = inhibitors of human histone methyltransferase NSD2; O96028; NSD2 peptide methylation, AlphaScreen, 120 min; inhibition, % at 12.5 µM; 0.54% of 310,000 active; in the data active means inhibition above about 50%
TDP2 inh = TDP2 (human) inhibition, absorbance primary screen; O95551; recombinant TDP2, T5PNP hydrolysis, p-nitrophenol absorbance 415 nm; inhibition, % at 12.8 µM; 0.34% of 370,000 active; AID 720702;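 active means inhibition above the mean of all tested compounds plus 3 SD, set per campaign, cut at about 25% in these data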
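System – recombinant human TDP2 · Amount – 120 nM TDP2 per well · Buffer or medium – Mg2+-containing Tris-HCl buffer, pH 7.5 · Reagent – T5PNP substrate, 5 mM · Dosing – 12.8 µM single point, 1% DMSO · Incubation – 2 h at 37 °C · Measured by – epi absorbance · Read-out basis – percent inhibition · Benchmarks – high control without enzyme, low control DMSO plus TDP2 · Repeats – singlicate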
UCH37 inh = inhibitors of human deubiquitinating enzyme UCH37. 0.33% of 330,000 active. purified proteasome/UCH37, Ub-AMC cleavage fluorescence. Q9Y5K5. inhibition, % (no concentration beside the values). AID 588478;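 active means mean inhibition over replicate wells above about 20%, limit read from the data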
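Reagent: Ub-AMC substrate; assay system: Proteasome-associated human UCH37 deubiquitinase; controls: no-proteasome and no-compound wells; read-out: % inhibition of Ub-AMC cleavage fluorescence; timing: 30 min preincubation with enzyme, 25 min cleavage at room temperature; signal: AMC fluorescence from Ub-AMC cleavage, excitation 355 nm, emission 460 nm; buffer or medium: Tris-HCl pH 7.4 plus ovalbumin, ATP-MgCl2, DTT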
Casp6 inh = blocks human caspase-6 cleavage activity | 0.53% of 350,000 active | P55212 | inhibition, % at 12.5 µM | purified caspase-6, Z-VEID-R110 cleavage fluorescence;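 active means mean inhibition across replicates at least about 35%, with every replicate also reaching that limit, limit read from the data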
UCH37 confirm = confirmation of human UCH37 deubiquitinating enzyme inhibitors. Proteasome-bound UCH37, Ub-AMC cleavage fluorescence. shares compounds with UCH37 inh. 27% of 480 active. inhibition, % at 20 µM;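 active means average inhibition over replicates above about 50%, so the earlier screening hit is confirmed, limit read from the data; inactive means the rest, counted as false positives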;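 further: based on cleavage rate fitted by regression over a 30 min kinetic read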
CASP1 counter = selectivity counter-screen: inhibitors of human caspase-1. shares compounds with Casp6 inh. purified caspase-1, Z-YVAD-R110 cleavage fluorescence. activity change, negative = inhibition, % at 35 µM. 100 tested, under 10 active. AID 743289;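 active means compounds lowering fluorescence whose fitted half-maximal concentration is no more than twice their top tested dose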
TDP2 inh conf = confirmation of human TDP2 inhibitors | 22% of 1,100 active | shares compounds with TDP2 inh | inhibition, % at 12.8 µM | recombinant human TDP2, absorbance read-out; in the data active means inhibition above about 25%
A number is an active result; n = inactive; x = not tested or not shown. An excerpt weighted towards active compounds, which were near 1.3% of everything screened.

SMILES	LEDGF integ inh	NSD2 HMT inh	TDP2 inh	UCH37 inh	Casp6 inh	UCH37 confirm	TDP2 inh conf	others
Cc1ccccc1Nc1cc2ccccc2c(=O)[nH]1	x	x	x	n	x	x	x
NC(=O)C1CCN(C2=C(Cl)C(=O)c3ccccc3C2=O)CC1	n	88	50	82	x	n	76
COCCCNC(=S)NNC(=O)c1ccc2c(c1)OCO2	n	n	n	37	n	n	x
Cc1cccc(C(=O)Nc2ccc(C(=O)NN=Cc3ccco3)cc2)c1	x	x	x	n	x	x	x
COc1ccc(Cc2nnc(NN=Cc3ccc(O)cc3O)[nH]c2=O)cc1OC	x	x	x	n	x	x	x
CCCN=C1CC(C)(C)CC(=O)/C1=C(\O)CCC	x	x	x	n	x	x	x
C=C(c1ccccc1)c1ccccc1N	n	x	n	40	n	n	x
O=C1C=C(Nc2ccccc2C(=O)O)c2ccccc2C1=O	n	x	46	82	89	93	50
CCc1cc[n+](C2=C([O-])c3ccccc3C(=O)/C2=N\S(=O)(=O)c2cccs2)cc1	n	82	41	57	n	62	40
CC(C)c1ccc(C(CC(=O)O)N2Cc3ccccc3C2=O)cc1 (configuration not stated)	n	n	n	62	n	81	x
CC(=NNC(=O)c1cccc(NN=C(C)c2cc(O)ccc2O)c1)c1cc(O)ccc1O	x	x	x	35	x	n	x
CC(=O)N(C1=C(N)C(=O)c2ccccc2C1=O)c1ccccc1	n	x	29	37	n	n	n
O=C(O)/C(=C\c1ccc(Cl)cc1)c1ccc(S(=O)(=O)N2CCCC2)s1	n	n	n	n	n	x	x
Cc1nccn1CC(=O)NN=Cc1cccs1	x	x	x	n	x	x	x
COc1ccc(NC(=O)[C@@H]2CCCN2C(=O)[C@@H]2Cc3ccccc3CN2C(=O)OC(C)(C)C)cc1	n	n	n	n	n	x	x
O=[N+]([O-])C1=CC=C2C(=NC3(CCCCC3)N2O)C1=NC1CCCCC1	n	n	n	n	n	x	x
Cn1nc(-c2ccccn2)nc2c(=O)n(C)c(=O)nc1-2	n	x	91	97	95	100	85	CASP1 counter=n
CC(=NNC(=O)CSCc1ccc([N+](=O)[O-])cc1)c1cccc(Br)c1	x	x	x	n	x	x	x
CCCc1nc2c(=O)n(C)c(=O)nc-2n(C)n1	n	x	95	100	96	100	87	CASP1 counter=n
O=C(/C=C/c1ccco1)Oc1ccc(C(=S)N2CCOCC2)cc1	n	n	n	n	n	x	x
CC(=NNC(=S)NCc1ccccc1)c1ccc2ccccc2c1	x	x	x	n	x	x	x
CC1CCCC(NC(=O)COC(=O)c2ccc([N+](=O)[O-])s2)C1C (configuration not stated)	n	n	32	78	57	85	37
Cn1cccc1CC(=O)NN=C/C=C/c1ccco1	x	x	x	n	x	x	x
Cc1cc(NC(=O)COc2ccccc2)n(-c2ccccc2)n1	n	n	n	n	x	x	x
COc1ccc(O)c(C=NNC(=O)CCC(=O)Nc2ccc(C)cc2)c1	x	x	x	n	x	x	x
SMILES	LEDGF integ inh	NSD2 HMT inh	TDP2 inh	UCH37 inh	Casp6 inh	UCH37 confirm	TDP2 inh conf	others
Oc1ccc2ccccc2c1C=NC12CN3CCN(CN(C3)C1)C2	24	113	53	74	x	72	36
COc1cc(NCCCCCCN)c2ncccc2c1OC	40	x	52	69	85	70	x
CC(=O)NC(Cc1ccc(F)cc1)C(=O)NC1CCN(C(=O)Nc2cccc(C)c2)CC1 (configuration not stated)	n	n	n	n	n	x	x
CC(NC(=O)CCC(=O)Nc1ccccc1O)c1ccccc1 (configuration not stated)	n	n	n	n	n	x	x
CC1=NN(C(=O)CSCc2ccccc2)C(O)(c2ccccc2)C1 (configuration not stated)	n	n	n	32	n	n	x
C/C(=N\NC(=O)CNC(=O)c1ccco1)c1ccc(Br)cc1	n	n	n	x	n	x	x
CCCn1c2c(c(O)c(C(=O)NC)c1=O)CCCC2	n	n	n	n	x	x	x
CCOC(=O)C1=CC[C@@H](c2ccccc2Cl)N(S(=O)(=O)c2ccc(C)cc2)[C@H]1C(=O)OCC	n	x	n	38	n	n	x
CON=C(COc1ccc(F)cc1)c1ccc(OC)cc1	x	x	x	n	x	x	x
O=C1CCCC2=C1C1(O)C(=O)c3ccccc3C1(O)O2 (configuration not stated)	n	x	53	65	x	79	59
O=C(O)c1cccc(NC2=C(N3CCOCC3)C(=O)c3ccccc3C2=O)c1	n	n	37	28	n	n	51
